{"source": "ChEMBL document CHEMBL5038583", "about": "“Highly Potent and Selective Butyrylcholinesterase Inhibitors for Cognitive Improvement and Neuroprotection” (J Med Chem, 2021)", "key": {"SH-SY5Y": {"system": "SH-SY5Y", "test": "Neuroprotective activity against H2O2-induced cytotoxicity in human SH-SY5Y cells pretreated for 2 hrs followed by H2O2 stimulation and measured after 24 hrs by MTT assay", "type": "functional, cell-based", "settings": "dose 2.5-10 µM, time 26.0 hrs", "procedure,_shortened": "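SH-SY5Y cells seeded at 5000 per well and grown 24 h. Pretreated 2 h with compound (2.5 or 10 μM, diluted in DMEM from 10⁻¹ M DMSO stock), then H₂O₂ 200 μM, glutamate 20 mM or aggregated Aβ1-42 15 μM for 24 h. MTT added for 4 h, formazan dissolved in DMSO, absorbance read at 492 nm. Viability relative to untreated control; mean ± SEM, n = 3.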"}, "Cholinesterase": {"target": "Cholinesterase (Equus caballus, UniProt P81908)", "sequence (P81908 whole entry)": "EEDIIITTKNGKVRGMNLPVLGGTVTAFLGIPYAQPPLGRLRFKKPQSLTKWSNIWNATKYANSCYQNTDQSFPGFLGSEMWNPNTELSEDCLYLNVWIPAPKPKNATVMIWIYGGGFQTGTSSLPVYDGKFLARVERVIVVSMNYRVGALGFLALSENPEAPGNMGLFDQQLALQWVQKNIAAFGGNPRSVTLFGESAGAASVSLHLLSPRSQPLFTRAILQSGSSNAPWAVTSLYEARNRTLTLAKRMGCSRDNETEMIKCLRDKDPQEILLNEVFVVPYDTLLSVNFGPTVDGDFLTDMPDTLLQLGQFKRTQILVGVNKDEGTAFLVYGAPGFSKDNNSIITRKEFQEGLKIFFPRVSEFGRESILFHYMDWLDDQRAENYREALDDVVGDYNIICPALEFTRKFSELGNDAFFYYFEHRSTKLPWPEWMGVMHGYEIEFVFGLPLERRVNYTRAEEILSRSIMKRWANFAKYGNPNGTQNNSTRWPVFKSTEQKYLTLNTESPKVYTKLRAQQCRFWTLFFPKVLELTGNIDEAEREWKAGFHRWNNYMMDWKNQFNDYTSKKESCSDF", "test": "Inhibition of equine serum BChE using butyrylthiocholine iodide as substrate preincubated for 5 mins followed by substrate addition and measured after 2 mins by DTNB-reagent based Ellman's method"}, "BV-2 [1]": {"system": "BV-2", "test": "Cytotoxicity against mouse BV-2 cells assessed as survival rate at 100 uM incubated for 24 hrs by MTT assay", "type": "functional", "procedure,_shortened": "(§1)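 Cells seeded at 1 × 10⁴/well in DMEM with 10% FBS and left overnight, then given compound (DMSO stock diluted in DMEM) for 24 h at 37 °C. MTT added for 4 h, formazan dissolved in DMSO, absorbance read at 492 nm. Viability taken as OD treated/OD DMEM × 100%; IC50 from three independent experiments, mean SD.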"}, "HepG2": {"system": "HepG2", "test": "Cytotoxicity against human HepG2 cells assessed as reduction in cell viability incubated for 24 hrs by MTT assay", "type": "functional, cell-based", "settings": "HepG2, 24 h", "procedure,_shortened": "as §1"}, "L02": {"system": "L02", "test": "Cytotoxicity against human L02 cells assessed as survival rate at 100 uM incubated for 24 hrs by MTT assay", "type": "functional", "procedure,_shortened": "as §1"}, "[2]": {"test": "Acute toxicity in ICR mouse assessed as animal death at […]", "settings": "in vivo, po, 1000 mg/kg, 336 h"}, "[3]": {"test": "Hepatotoxicity in ICR mouse assessed as morphological changes in liver at 1 g/kg, ig administered daily for 14 days analysed after 22 hrs post-administration by hematoxylin and eosin staining based analysis", "type": "toxicity, tissue-based", "settings": "in vivo, po, 1000 mg/kg, 336 h, time 14 day", "procedure,_shortened": "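Liver from male mice taken 22 h after compound or vehicle; hematoxylin−eosin staining, viewed at ×100.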"}, "[4]": {"test": "AUC (0 to infinity) in overnight fasted Sprague-Dawley rat at 10 mg/kg, po measured upto 1440 mins by LC/MS/MS analysis", "type": "ADME, organism-based", "parameters": "route oral, dose 10 mg/kg, time <=1440", "settings": "in vivo", "procedure,_shortened": "(§2)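 Male SD rats (180−220 g), n = 8 per route, fasted overnight with water available. Single 10 mg/kg dose p.o. or i.v. in DMSO/PEG400/saline (10:80:10). Retro-orbital blood taken into heparinized tubes at 1–1440 min. Plasma precipitated with methanol containing theophylline internal standard, then LC/MS/MS against a blank-plasma standard curve. Parameters from noncompartmental extravascular analysis; mean ± SD.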"}, "[5]": {"test": "AUC (0 to infinity) in overnight fasted Sprague-Dawley rat at 10 mg/kg, iv measured upto 1440 mins by LC/MS/MS analysis", "type": "ADME, organism-based", "parameters": "route intravenous, dose 10 mg/kg, time <=1440", "settings": "in vivo, 24 h", "procedure,_shortened": "as §2"}, "[6]": {"test": "MRT (0 to infinity) in overnight fasted Sprague-Dawley rat at 10 mg/kg, po measured upto 1440 mins by LC/MS/MS analysis", "type": "ADME, organism-based", "settings": "in vivo", "procedure,_shortened": "as §2"}, "[7]": {"test": "Half life in overnight fasted Sprague-Dawley rat at 10 mg/kg, po measured upto 1440 mins by LC/MS/MS analysis", "type": "ADME, organism-based", "settings": "in vivo", "procedure,_shortened": "as §2"}, "[8]": {"test": "Cmax in overnight fasted Sprague-Dawley rat at 10 mg/kg, po measured upto 1440 mins by LC/MS/MS analysis", "type": "ADME, organism-based", "parameters": "route oral, dose 10 mg/kg, time <=1440", "settings": "in vivo", "procedure,_shortened": "as §2"}, "[9]": {"test": "Oral bioavailability in overnight fasted Sprague-Dawley rat at 10 mg/kg measured upto 1440 mins by LC/MS/MS analysis", "type": "ADME, organism-based", "settings": "in vivo", "procedure,_shortened": "as §2"}, "[10]": {"test": "AUC (0 to t) in ICR mouse plasma at 10 mg/kg, po measured upto 240 mins", "type": "ADME, organism-based", "parameters": "route oral, dose 10 mg/kg, time <=240", "procedure,_shortened": "(§3)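 ICR mice given 10 mg/kg orally in 5% DMSO/40% PEG400/55% saline (1 mg/mL). Blood (retro-orbital) and brain collected at 30, 60, 120 and 240 min. Brain homogenized in 2 volumes PBS, extracted with ethyl acetate, dried and reconstituted in mobile phase. Plasma processed as in the rat study; LC/MS/MS. Brain/plasma ratios from exposures, AUC(B) vs AUC(P).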"}, "[11]": {"test": "AUC (0 to t) in ICR mouse brain at 10 mg/kg, po measured upto 240 mins", "type": "ADME, organism-based", "parameters": "route oral, dose 10 mg/kg, time <=240", "procedure,_shortened": "as §3"}, "BV-2 [12]": {"system": "BV-2", "test": "Anti-inflammatory activity against mouse BV-2 cells assessed as blocked of LPS-induced increased ROS production by measuring green fluorescence preincubated for 1 hr by DCFH-DA staining based fluorescence microscopy", "type": "functional, cell-based", "procedure,_shortened": "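BV2 cells seeded at 1 × 10⁴ per well and grown 24 h at 37 °C. Compounds at various concentrations for 1 h, then LPS 2.5 μg/mL for 24 h. Washed in PBS, loaded with DCFH-DA 5 μM (final) for 30 min, washed three times. Intracellular ROS taken as green fluorescence intensity by inverted fluorescence microscopy, exposure fixed at 10.2 ms.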"}, "[13]": {"test": "Ratio of drug concentration in brain to plasma of ICR mouse at 10 mg/kg, po measured after 1 hrs", "type": "ADME, organism-based", "procedure,_shortened": "as §3"}, "[14]": {"test": "Ratio of drug concentration in brain to plasma of ICR mouse at 10 mg/kg, po measured after 2 hrs", "type": "ADME, organism-based", "procedure,_shortened": "as §3"}, "Mus musculus [15]": {"system": "Mus musculus", "test": "Antialzheimer activity in ICR mouse assessed as reduction in scopolamine-induced cognitive impairment at 30 mg/kg, ig administered for 10 consecutive days by Morris water maze test", "type": "functional, organism-based", "settings": "time 10.0 day", "procedure,_shortened": "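Male ICR mice (8−10 weeks, 18−20 g), n = 8 per group. Compound at 15 or 30 mg/kg intragastric in DMSO/saline (10:90), given 30 min before scopolamine 3 mg/kg i.p., for 10 consecutive days; tacrine 15 mg/kg as reference. Morris water maze: 5 days of training, probe trial on day 6 with platform removed. Escape latency and trajectory recorded; mean ± SD.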"}, "Mus musculus [16]": {"system": "Mus musculus", "test": "Anti-alzheimer activity in amyloid beta(1 to 42)-induced ICR mouse model of cognitive impairment assessed as reduction in escape latency time at 15 mg/kg, ig administered at days 2 to 14 by Morris water maze test", "type": "functional", "procedure,_shortened": "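Mouse model by icv oligomerized Aβ1-42 (10 μg/mouse, aggregated 24 h at 37 °C in saline) on day 1; 15 mg/kg ig on days 2−14, n = 8. Morris water maze training on days 9−13, probe trial day 14, escape latency and track recorded. Mean SD.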"}, "Mus musculus [17]": {"system": "Mus musculus", "test": "Anti-alzheimer activity in amyloid beta(1 to 42)-induced ICR mouse model of cognitive impairment assessed as enhanced alternation performance by measuring total number of arm entries at 15 mg/kg, ig administered at days 2 to 14 and measured on day 15 by Y-maze test", "type": "functional", "procedure,_shortened": "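Oligomerized Aβ1-42 (10 μg per mouse, icv) given on day 1; saline icv for sham. Dosing 15 mg/kg ig on days 2−14 (donepezil as positive control), n = 8. Spontaneous alternation read on day 15 in a three-arm grey PVC Y maze, arms at 120°. Mean SD.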"}, "Plasma": {"system": "Plasma", "test": "Increase in ghrelin levels in ICR mouse plasma assessed as inhibition of BChE", "type": "functional, cell-free"}, "[18]": {"test": "Toxicity in ICR mouse assessed as increase in body weight administered for 14 days and measured daily", "settings": "in vivo, 15 mg/kg, 336 h"}}, "note": "The source made the active and inactive calls. The calls are words filed in the database; no cut-off is given here."}
{"molecule": "Nc1nonc1-c1nc2ccccc2n1CC(=O)Nc1cnc2ccccc2c1", "values": [{"measurement": "Activity", "setting": "SH-SY5Y", "result": "Dose-Dependent Effect"}, {"measurement": "IC50", "setting": "Cholinesterase", "result": 0.02, "unit": "µM"}, {"measurement": "Activity", "setting": "BV-2 [1]", "result": 69.72, "unit": "%"}, {"measurement": "IC50", "setting": "HepG2", "result": 84.3, "unit": "µM"}, {"measurement": "Activity", "setting": "L02", "result": 70.64, "unit": "%"}, {"measurement": "Activity", "setting": "[2]", "result": "Non-Toxic"}, {"measurement": "Activity", "setting": "[3]", "result": "Non-Toxic"}, {"measurement": "AUC(0-inf)", "setting": "[4]", "result": 662, "unit": "ng·h/mL"}, {"measurement": "AUC", "setting": "[5]", "result": 1092.11, "unit": "ng·h/mL"}, {"measurement": "MRT inf", "setting": "[6]", "result": 11.6, "unit": "h"}, {"measurement": "half-life", "setting": "[7]", "result": 5.47, "unit": "h"}, {"measurement": "Cmax", "setting": "[8]", "result": 44.7, "unit": "ng/mL"}, {"measurement": "bioavailability", "setting": "[9]", "result": 73.4, "unit": "%"}, {"measurement": "AUC(0-t) at 4 h", "setting": "[10]", "result": 94.7, "unit": "ng·h/mL"}, {"measurement": "AUC(0-t) at 4 h", "setting": "[11]", "result": 34.1, "unit": "ng·h/mL"}, {"measurement": "Activity", "setting": "BV-2 [12]", "result": "Active"}, {"measurement": "Kp at 1 h", "setting": "[13]", "result": 5.05}, {"measurement": "Kp at 2 h", "setting": "[14]", "result": 2.43}, {"measurement": "Activity", "setting": "Mus musculus [15]", "result": "Active"}, {"measurement": "Time", "setting": "Mus musculus [16]", "result": 13.83, "unit": "s"}, {"measurement": "Activity", "setting": "Mus musculus [17]", "result": "Active"}, {"measurement": "Activity", "setting": "Plasma", "result": "Active"}, {"measurement": "Activity", "setting": "[18]", "result": "Toxic"}]}
